Reference: ChEMBL document CHEMBL4602736, “Progress in the Field of Aldehyde Dehydrogenase Inhibitors: Novel Imidazo[1,2-a]pyridines against the 1A Family” (ACS Med Chem Lett, 2020)
Activity calls are given as the source filed them. The rule behind the calls is not given here.

Assays:
[1] = biological target: T1, Retinaldehyde dehydrogenase 3 (Homo sapiens, UniProt P47895); test: Inhibition of human recombinant ALDH1A3 pre-incubated for 5 mins before acetaldehyde addition by continuous spectrometric assay relative to control
T1 sequence (P47895 whole entry): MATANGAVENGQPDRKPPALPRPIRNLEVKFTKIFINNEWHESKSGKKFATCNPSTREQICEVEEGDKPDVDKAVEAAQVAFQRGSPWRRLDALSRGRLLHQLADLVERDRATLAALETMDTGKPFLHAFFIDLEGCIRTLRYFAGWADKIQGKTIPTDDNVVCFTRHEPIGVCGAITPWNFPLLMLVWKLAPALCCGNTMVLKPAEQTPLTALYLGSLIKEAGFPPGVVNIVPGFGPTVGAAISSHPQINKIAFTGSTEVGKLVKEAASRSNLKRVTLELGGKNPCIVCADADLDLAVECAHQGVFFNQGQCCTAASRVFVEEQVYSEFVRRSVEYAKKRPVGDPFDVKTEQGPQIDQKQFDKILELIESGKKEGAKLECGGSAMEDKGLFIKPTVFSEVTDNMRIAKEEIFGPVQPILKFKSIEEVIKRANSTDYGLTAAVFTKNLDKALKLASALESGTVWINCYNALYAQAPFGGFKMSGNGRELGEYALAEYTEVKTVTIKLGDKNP
Procedure, shortened: (§1)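 IC50 is the concentration giving 50% inhibition of the human recombinant isoform. Compounds with no significant inhibition at 25 μM were listed as not active and had no IC50 determined.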

Retinal dehydrogenase 2 [2] = biological target: T2, Retinal dehydrogenase 2 (Homo sapiens, UniProt O94788); test: Inhibition of human recombinant ALDH1A2 pre-incubated for 5 mins before acetaldehyde addition by continuous spectrometric assay relative to control; procedure, shortened: as §1
T2 sequence (O94788 whole entry): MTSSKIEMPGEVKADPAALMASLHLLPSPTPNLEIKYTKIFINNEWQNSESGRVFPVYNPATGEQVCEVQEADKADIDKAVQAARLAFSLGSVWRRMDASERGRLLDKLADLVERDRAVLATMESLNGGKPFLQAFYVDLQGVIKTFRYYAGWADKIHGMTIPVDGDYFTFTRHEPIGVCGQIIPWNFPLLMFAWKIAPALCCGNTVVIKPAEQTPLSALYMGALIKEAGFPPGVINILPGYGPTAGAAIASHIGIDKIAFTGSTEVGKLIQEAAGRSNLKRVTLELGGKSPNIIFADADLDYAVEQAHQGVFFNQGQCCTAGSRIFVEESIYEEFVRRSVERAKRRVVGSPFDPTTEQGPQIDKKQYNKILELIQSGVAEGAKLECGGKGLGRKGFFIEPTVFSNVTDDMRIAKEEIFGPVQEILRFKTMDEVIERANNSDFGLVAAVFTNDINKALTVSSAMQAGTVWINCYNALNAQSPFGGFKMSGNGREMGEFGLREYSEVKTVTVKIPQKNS

[3] = biological target: T3, Aldehyde dehydrogenase 1A1 (Homo sapiens) (UniProt P00352); test: Inhibition of human recombinant ALDH1A1 assessed as remaining enzyme activity at 25 uM pre-incubated for 5 mins before acetaldehyde addition by continuous spectrometric assay relative to control
T3 sequence (whole entry): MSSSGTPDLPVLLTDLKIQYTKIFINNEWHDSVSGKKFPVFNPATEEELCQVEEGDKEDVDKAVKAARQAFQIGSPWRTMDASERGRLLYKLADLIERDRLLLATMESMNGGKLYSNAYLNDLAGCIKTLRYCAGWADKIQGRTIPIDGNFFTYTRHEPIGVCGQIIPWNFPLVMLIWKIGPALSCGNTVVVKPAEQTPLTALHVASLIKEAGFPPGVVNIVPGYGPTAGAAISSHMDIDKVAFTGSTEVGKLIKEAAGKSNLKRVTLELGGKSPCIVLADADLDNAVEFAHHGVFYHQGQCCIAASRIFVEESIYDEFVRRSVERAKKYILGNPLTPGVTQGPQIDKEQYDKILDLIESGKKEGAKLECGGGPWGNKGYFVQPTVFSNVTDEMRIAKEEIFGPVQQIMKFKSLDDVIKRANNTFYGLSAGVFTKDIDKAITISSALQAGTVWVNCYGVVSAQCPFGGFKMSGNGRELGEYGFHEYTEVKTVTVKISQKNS
Procedure, shortened: (§2)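 Preliminary single-concentration screen at 25 μM against human recombinant ALDH1A1, ALDH1A2 and ALDH1A3, scored as residual enzyme activity versus control.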

[4] = biological target: T4, Retinaldehyde dehydrogenase 3 (Homo sapiens) (UniProt P47895); test: Inhibition of human recombinant ALDH1A3 assessed as remaining enzyme activity at 25 uM pre-incubated for 5 mins before acetaldehyde addition by continuous spectrometric assay relative to control; procedure, shortened: as §2
T4 sequence (whole entry): T1 sequence (P47895 whole entry)

[5] = biological target: T5, Retinal dehydrogenase 2 (Homo sapiens) (UniProt O94788); test: Inhibition of human recombinant ALDH1A2 assessed as remaining enzyme activity at 25 uM pre-incubated for 5 mins before acetaldehyde addition by continuous spectrometric assay relative to control; procedure, shortened: as §2
T5 sequence (whole entry): T2 sequence (O94788 whole entry)

[6] = biological target: T6, Aldehyde dehydrogenase 1A1 (Homo sapiens, UniProt P00352); test: Inhibition of human recombinant ALDH1A1 pre-incubated for 5 mins before acetaldehyde addition by continuous spectrometric assay relative to control; procedure, shortened: as §1
T6 sequence (P00352 whole entry): T3 sequence (whole entry)

Retinal dehydrogenase 2 [7] = biological target: T2, Retinal dehydrogenase 2; test: Competitive inhibition of human recombinant ALDH1A2 pre-incubated for 5 mins before acetaldehyde addition by continuous spectrometric assay relative to control
[8] = biological target: T6, Aldehyde dehydrogenase 1A1; test: Competitive inhibition of human recombinant ALDH1A1 pre-incubated for 5 mins before acetaldehyde addition by continuous spectrometric assay relative to control
[9] = biological target: T1, Retinaldehyde dehydrogenase 3; test: Competitive inhibition of human recombinant ALDH1A3 pre-incubated for 5 mins before acetaldehyde addition by continuous spectrometric assay relative to control
U-87 MG = test: Antiproliferative activity against human U87MG cells assessed as reduction in cell vitality at 100 nM to 10 uM incubated for 72 hrs by MTT assay; format: functional, cell-based; settings: U-87MG ATCC

SMILES | IC50 [1] [µM] | IC50 (Retinal dehydrogenase 2 [2]) | Activity [3] [%] | Activity [4] [%] | Activity [5] [%] | IC50 [6] | Ki (Retinal dehydrogenase 2 [7]) [µM] | Ki [8] [µM] | Ki [9] [µM] | IC50 (Retinal dehydrogenase 2 [2]; read-out: IC50) [µM] | Activity (U-87 MG) | IC50 ([6]; read-out: IC50) [µM]
COc1cccc(-c2cn3cccc(-c4ccc(Cl)cc4)c3n2)c1 | 4.3 | Not Active | 75 to 100 | 50 to 75 | 50 to 75 | Not Active |  |  |  |  |  | 
c1ccc(-c2ccc(-c3cccn4cc(-c5ccccc5)nc34)cc2)cc1 |  |  | 75 to 100 | 75 to 100 | 75 to 100 |  |  |  |  |  |  | 
COC(=O)c1ccc(-c2cccn3cc(-c4ccccc4)nc23)cc1 | 0.66 | Not Active | 75 to 100 | 0 to 25 | 25 to 50 | Not Active | 0.92 | 79.5 | 0.12 |  |  | 
Cc1ccc(-c2cn3cccc(-c4ccccc4)c3n2)cc1 |  |  | 75 to 100 | 50 to 75 | 50 to 75 |  |  |  |  |  |  | 
c1ccc(-c2cn3cccc(-c4ccccc4)c3n2)cc1 | 80.6 |  | 75 to 100 | 50 to 75 | 50 to 75 | Not Active |  |  |  | 61.4 |  | 
Clc1ccc(-c2cccn3cc(-c4ccccc4)nc23)cc1 | 5.5 |  | 75 to 100 | 50 to 75 | 50 to 75 |  | 27.6 | 168 | 8.7 | 27.6 | Active | 168
COc1cccc(-c2cn3cccc(-c4ccc(-c5ccccc5)cc4)c3n2)c1 |  |  | 75 to 100 | 75 to 100 | 75 to 100 |  |  |  |  |  |  | 
COc1ccc(-c2cn3cccc(-c4ccc(F)cc4)c3n2)cc1 |  |  | 75 to 100 | 75 to 100 | 75 to 100 |  |  |  |  |  |  | 
COc1ccc(-c2cn3cccc(-c4cc(OC)c(OC)c(OC)c4)c3n2)cc1 |  |  | 75 to 100 | 75 to 100 | 75 to 100 |  |  |  |  |  |  | 
COc1cccc(-c2cn3cccc(-c4cc(OC)c(OC)c(OC)c4)c3n2)c1 |  |  | 75 to 100 | 75 to 100 | 75 to 100 |  |  |  |  |  |  | 
COc1ccc(-c2cn3cccc(-c4cc(OC)cc(OC)c4)c3n2)cc1 |  |  | 75 to 100 | 75 to 100 | 75 to 100 |  |  |  |  |  |  | 
Fc1ccc(-c2cccn3cc(-c4ccccc4)nc23)cc1 | 6 | Not Active | 75 to 100 | 25 to 50 | 25 to 50 | Not Active |  |  |  |  |  | 
O=C(COc1ccc(-c2cccn3cc(-c4ccccc4)nc23)cc1)c1ccccc1 |  |  | 75 to 100 | 75 to 100 | 75 to 100 |  |  |  |  |  |  | 
CC(C)Cc1ccc(-c2cccn3cc(-c4ccccc4)nc23)cc1 |  |  | 50 to 75 | 75 to 100 | 75 to 100 |  |  |  |  |  |  | 
Cc1ccc(-c2cn3cccc(-c4ccc(Cl)cc4)c3n2)cc1 |  |  | 75 to 100 | 50 to 75 | 75 to 100 |  |  |  |  |  |  | 
COC(=O)c1ccc(-c2cccn3cc(-c4ccc(OC)cc4)nc23)cc1 |  |  | 75 to 100 | 50 to 75 | 75 to 100 |  |  |  |  |  |  | 
COc1ccc(-c2cn3cccc(-c4ccc(Cl)cc4)c3n2)cc1 |  |  | 75 to 100 | 75 to 100 | 75 to 100 |  |  |  |  |  |  | 
COc1ccc(-c2cn3cccc(-c4ccc(-c5ccccc5)cc4)c3n2)cc1 |  |  | 50 to 75 | 75 to 100 | 75 to 100 |  |  |  |  |  |  | 
Cc1ccc(-c2cn3cccc(-c4ccc(F)cc4)c3n2)cc1 |  |  | 75 to 100 | 75 to 100 | 50 to 75 |  |  |  |  |  |  | 
COc1cccc(-c2cn3cccc(-c4ccc(F)cc4)c3n2)c1 | 7.2 | Not Active | 75 to 100 | 50 to 75 | 25 to 50 | Not Active |  |  |  |  |  | 
